Article PMC9283735 (Clinical and Translational Science, 2022)
Read-outs that look alike come from different tables or passages of the source. *1 amine or outer side, *2 acyl side, *3 side chain or, on linkers, in order; H or OH if unused. Where a SMILES comes first, the peptide text is derived from it. Bridges are numbered along the chain shown (N, C = ends). [ ]: non-standard residue; d: D form. The star is where a group is joined. Orn(4R-OH,5R-OCH2CH2NMe3+) = C[N+](C)(C)CCO[C@@H](N[*:3])[C@H](O)C[C@H](N[*:1])C(=O)[*:2]; pTerphenylCO(4''-OnC5H11) = CCCCCOc1ccc(-c2ccc(-c3ccc(C(=O)*)cc3)cc2)cc1; hTyr(3S-OH,4S-OH) = N[C@H](C(=O)O)[C@H](O)[C@@H](O)c1ccc(O)cc1; Pro(3S-OH,4S-Me) = C[C@H]1CN[C@H](C(=O)O)[C@H]1O; Hyp = O=C(O)[C@@H]1C[C@@H](O)CN1

Legend:
[1] = Plasma pharmacokinetics after a single s.c. dose; type: in vivo, human; settings: 10 mg single s.c. dose, healthy adults; for AUC(0-t): AUC0-last; for AUC(0-t) / Tmax: N = 6; for Tmax: T max
Outline: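 Healthy adults aged 18–45 y were randomized 3:1 to a single s.c. injection of the test compound (100 mg/ml formulation with mannitol) or placebo (5% dextrose). Parameters came from noncompartmental analysis (Lambda Z: adjusted r² ≥0.90, span ≥2.0 half-lives, ≥2 points after Tmax).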

healthy adult subjects [2] = type: in vivo, human
Outline: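 Unsolicited AEs (volunteered, not pre-specified) were recorded from dosing to final follow-up (day 30), graded 1–3, judged related or unrelated by the study physician, and coded with MedDRA 23.1. Clinical evaluation included ECGs, physical examinations and vital signs on select days. Laboratory tests covered hematology, coagulation, blood chemistry and dipstick urinalysis, run on samples taken after a fast of at least 8 h.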

[3] = single i.v. doses of 50, 100, 200 and 400 mg, human plasma; cited from earlier work
[4] = rats; cited from earlier work
healthy adult subjects [5] = experiment: Solicited local reactogenicity symptoms; type: in vivo, human; settings: 1 mg or 10 mg single s.c. dose
Outline: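 The injection site was evaluated from dosing to day 30: in-unit confinement for 7 days, then follow-up on days 14, 21 and 30 (±1 day). Solicited local symptoms were pain, tenderness, pruritus, ecchymosis, induration/swelling, erythema, nodule and ulceration, each graded mild (1), moderate (2) or severe (3). Subjects were randomized 3:1 to test compound or 5% dextrose placebo. Proportions carry Wilson-score 95% CIs.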

[6] = monkeys; cited from earlier work
[7] = human, plasma, sc, 10 mg, geometric mean, NCA
[8] = human, plasma, sc, 10 mg, median, NCA
[9] = cohort 1 (1 mg s.c.), of 3 who received rezafungin
[10] = cohort 2 (10 mg s.c.), of 6 who received rezafungin

In the case of `CCCCCOc1ccc(-c2ccc(-c3ccc(C(=O)N[C@H]4C[C@@H](O)[C@@H](OCC[N+](C)(C)C)NC(=O)[C@@H]5[C@@H](O)[C@@H](C)CN5C(=O)[C@H]([C@@H](C)O)NC(=O)[C@H]([C@H](O)[C@@H](O)c5ccc(O)cc5)NC(=O)[C@@H]5C[C@@H](O)CN5C(=O)[C@H]([C@@H](C)O)NC4=O)cc3)cc2)cc1` [rezafungin] ({pTerphenylCO(4''-OnC5H11)}-[Orn(4R-OH,5R-OCH2CH2NMe3+)]T[Hyp][hTyr(3S-OH,4S-OH)]T[Pro(3S-OH,4S-Me)]; lactam 1-C), the exposure period [1] is reported as roughly 1 month, the “t 1/2, geometric mean” value ([1]; plasma, NCA, geometric mean, N = 5) is reported as 186.2 h and the “AUC0-inf, maximum” value ([1]; plasma, NCA, maximum, N = 5) is reported as 53,200 ng*h/ml. For the same compound, the “CL/F, maximum” value ([1]; plasma, NCA, maximum, N = 5) was 0.344 L/h, the “V z/F, maximum” value ([1]; plasma, NCA, maximum, N = 5) was 95.6 L and the “t 1/2, maximum” value ([1]; plasma, NCA, maximum, N = 5) was 219 h. The “CL/F, minimum” value ([1]; plasma, NCA, minimum, N = 5) was 0.188 L/h, the “V z/F, minimum” value ([1]; plasma, NCA, minimum, N = 5) was 38.0 L and the “t 1/2, minimum” value ([1]; plasma, NCA, minimum, N = 5) was 140 h. The AUC(0-t) [1, 7] was 32800 ng·h/mL, the AUC(0-t) [1, 8] was 32000 ng·h/mL and the CL/F ([1]; human, plasma, sc, 10 mg, CL/F (apparent clearance), mean, NCA, N = 5) was 4.35 mL/min. For the same compound, the CL/F ([1]; human, plasma, sc, 10 mg, CL/F, geometric mean, NCA, N = 5) was 4.25 mL/min, the CL/F ([1]; human, plasma, sc, 10 mg, CL/F, median, NCA, N = 5) was 4.5 mL/min and the Tmax [1, 7] was 112 h. It also gave a Tmax ([1]; human, plasma, sc, 10 mg, mean, NCA) of 120 h, a Tmax [1, 8] of 144 h and a half-life ([1]; human, plasma, sc, 10 mg, t 1/2, median, NCA, median, N = 5) of 193 h. The “severe bradycardia, subjects” value (healthy adult subjects [2]; cohort 1 (1 mg s.c.), asymptomatic, determined not rezafungin-related) was “single subject”, the “sinus bradycardia (unsolicited AE), % of subjects” value (healthy adult subjects [2]; [9]) was 67% and the “sinus bradycardia (unsolicited AE), subjects” value (healthy adult subjects [2]; [9]) was 2. For the same compound, the “unsolicited AEs deemed related to rezafungin, number of subjects” value (healthy adult subjects [2]; cohort 2 (10 mg s.c.)) was “three”, the “unsolicited AEs deemed related to rezafungin, number of AEs” value (healthy adult subjects [2]; cohort 2 (10 mg s.c.), all mild) was “Five” and the “increased alanine aminotransferase (unsolicited AE), % of subjects” value (healthy adult subjects [2]; [10]) was 33%. For the same compound, the “increased alanine aminotransferase (unsolicited AE), subjects” value (healthy adult subjects [2]; [10]) was 2, the “T max after start of infusion” value [3] was ~ 1 h and the Total body clearance [3] was ~ 0.2 L/h. For the same compound, the “bioavailability of s.c. formulation” value [4] was no more than 80%, the “intensity of solicited reactogenicity symptoms” value (healthy adult subjects [5]) was “mild to moderate” and the “bioavailability of s.c. formulation” value [6] was no more than 80%.
